Results from ChEMBL document CHEMBL4715796, “Discovery of Chromane Containing Hepatitis C Virus (HCV) NS5A Inhibitors with Improved Potency against Resistance-Associated Variants” (J Med Chem, 2016).
Substitutions are numbered along the chain they refer to.

Tests used:
[1] = test system: Nonstructural protein 5A (Hepatitis C virus), Q5L478 [UNDEFINED MUTATION]; experiment: Inhibition of NS5A L31V mutant in Hepatitis C virus subtype 1a infected in human HuH7 cells assessed as reduction in viral replication by luciferase reporter gene assay; format: cell-based; details: Huh-7
How it was run: (§1)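 NS5A resistance variants engineered into GT1a-H77 or GT1b-Con1 replicons. Each variant replicon is transfected transiently by electroporation into a Huh7-derived cell line. Percent inhibition is taken from the drop in luciferase signal at each compound concentration, and EC90 is calculated from these. Values are means of at least two experiments.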

[2] = test system: T1, Nonstructural protein 5A (Hepatitis C virus), Q5L478 [Y93H]; experiment: Inhibition of NS5A Y93H mutant in Hepatitis C virus subtype 1a infected in human HuH7 cells assessed as reduction in viral replication by luciferase reporter gene assay; format: cell-based; details: Huh-7; how it was run: as §1
T1 sequence (whole entry): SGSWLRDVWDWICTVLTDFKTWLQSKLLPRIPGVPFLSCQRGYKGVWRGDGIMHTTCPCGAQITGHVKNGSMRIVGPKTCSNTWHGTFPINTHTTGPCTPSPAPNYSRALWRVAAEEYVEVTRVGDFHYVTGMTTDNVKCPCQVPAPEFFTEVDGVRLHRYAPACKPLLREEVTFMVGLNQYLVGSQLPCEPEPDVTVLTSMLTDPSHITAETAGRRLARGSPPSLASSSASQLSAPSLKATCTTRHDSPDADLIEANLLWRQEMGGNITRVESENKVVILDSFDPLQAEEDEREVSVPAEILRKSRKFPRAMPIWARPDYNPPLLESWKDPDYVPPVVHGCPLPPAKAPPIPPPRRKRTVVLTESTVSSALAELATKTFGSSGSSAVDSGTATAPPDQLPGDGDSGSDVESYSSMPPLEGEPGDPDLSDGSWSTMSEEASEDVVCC

Huh-7 [3] = experiment: Inhibition of NS5A in Hepatitis C virus subtype 4a infected in human HuH7 cells assessed as reduction in viral replication by luciferase reporter gene assay; format: cell-based
How it was run: (§2)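 Transient replicon assay with GT1a-H77, GT1b-Con1 or chimeric replicons, electroporated into a Huh7-derived cell line. Percent inhibition of replication, read as a drop in luciferase signal, was calculated at each concentration to give EC90. Values are means of at least two experiments.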

Huh-7 [4] = experiment: Inhibition of NS5A in Hepatitis C virus subtype 3a infected in human HuH7 cells assessed as reduction in viral replication by luciferase reporter gene assay; format: cell-based; how it was run: as §2
Huh-7 [5] = experiment: Inhibition of NS5A in Hepatitis C virus subtype 2b infected in human HuH7 cells assessed as reduction in viral replication by luciferase reporter gene assay; format: cell-based; how it was run: as §2
Huh-7 [6] = experiment: Inhibition of NS5A in Hepatitis C virus subtype 2a infected in human HuH7 cells assessed as reduction in viral replication by luciferase reporter gene assay; format: cell-based; how it was run: as §2
Huh-7 [7] = experiment: Inhibition of NS5A in Hepatitis C virus subtype 1b infected in human HuH7 cells assessed as reduction in viral replication by luciferase reporter gene assay; format: cell-based; how it was run: as §2
Huh-7 [8] = experiment: Inhibition of NS5A in Hepatitis C virus subtype 1a infected in human HuH7 cells assessed as reduction in viral replication by luciferase reporter gene assay; format: cell-based; how it was run: as §2
[9] = Selectivity ratio of EC90 for inhibition of NS5A in Hepatitis C virus subtype 3a infected in human HuH7 cells assessed as reduction in viral to EC90 for inhibition of NS5A in Hepatitis C virus subtype 1a; format: cell-based
[10] = Selectivity ratio of EC90 for inhibition of NS5A in Hepatitis C virus subtype 2b infected in human HuH7 cells assessed as reduction in viral to EC90 for inhibition of NS5A in Hepatitis C virus subtype 1a; format: cell-based
[11] = Selectivity ratio of EC90 for inhibition of NS5A in Hepatitis C virus subtype 1b infected in human HuH7 cells assessed as reduction in viral to EC90 for inhibition of NS5A in Hepatitis C virus subtype 1a; format: cell-based
How it was run: (§3)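 Fold shift calculated against the GT1a EC90, using EC90 values from the luciferase replicon assay in Huh7-derived cells.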

[12] = Oral bioavailability in male Wistar Han rat at 10 mg/kg post overnight fasting measured upto 24 hrs by LC-MS/MS analysis; format: ADME, organism-based; details: in vivo
How it was run: (§4)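 Overnight-fasted male Wistar Han rats or Beagle dogs, two animals per group, 24 h study. IV in 60% PEG200 (rat 2 mg/kg, dog 1 mg/kg). PO in 10% Tween (rat 10 mg/kg, dog 5 mg/kg). Blood sampled up to 24 h, plasma separated by centrifugation, and drug measured by LC/MS. MRT reported for the IV route.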

[13] = Drug concentration in male Wistar Han rat at 10 mg/kg, po measured after 24 hrs by LC/MS analysis; format: ADME, organism-based; details: in vivo, read-out: Drug uptake; how it was run: as §4
[14] = Cmax in male Wistar Han rats at 10 mg/kg, po administered post overnight fasting measured upto 24 hrs by LC-MS/MS analysis; format: ADME, organism-based; parameters: route oral, dose 10 mg/kg, time <=24; details: rat, in vivo; how it was run: as §4
[15] = AUC in male Wistar Han rats at 10 mg/kg, po administered post overnight fasting measured upto 24 hrs by LC-MS/MS analysis; format: ADME, organism-based; parameters: route oral, dose 10 mg/kg, time <=24; details: rat, in vivo; how it was run: as §4
[16] = Clearance in male Wistar Han rats at 2 mg/kg, iv administered post overnight fasting measured upto 24 hrs by LC-MS/MS analysis; format: ADME, organism-based; details: rat, in vivo; how it was run: as §4
[17] = Half-life in male Wistar Han rats at 2 mg/kg, iv administered post overnight fasting measured upto 24 hrs by LC-MS/MS analysis; format: ADME, organism-based; details: rat, in vivo; how it was run: as §4
[18] = Selectivity ratio of EC90 for inhibition of NS5A L31V mutant in Hepatitis C virus subtype 1a infected in human HuH7 cells assessed as reduction in viral to EC90 for inhibition of NS5A in Hepatitis C virus subtype 1a; format: cell-based
How it was run: (§5)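 Fold shift is calculated against the GT1a EC90. The variant EC90 comes from a transient replicon assay: the NS5A variant is introduced into a GT1a-H77 or GT1b-Con1 replicon and electroporated into Huh7-derived cells. The read-out is reduced luciferase signal. EC90s are means of at least two experiments.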

[19] = Selectivity ratio of EC90 for inhibition of NS5A Y93H mutant in Hepatitis C virus subtype 1a infected in human HuH7 cells assessed as reduction in viral to EC90 for inhibition of NS5A in Hepatitis C virus subtype 1a; format: cell-based; how it was run: as §5
[20] = Selectivity ratio of EC90 for inhibition of NS5A in Hepatitis C virus subtype 4a infected in human HuH7 cells assessed as reduction in viral to EC90 for inhibition of NS5A in Hepatitis C virus subtype 1a; format: cell-based; how it was run: as §3
[21] = test system: Nonstructural protein 5A (Hepatitis C virus), Q5L478 [UNDEFINED MUTATION]; experiment: Inhibition of NS5A L31V mutant in Hepatitis C virus subtype 1b; how it was run: as §1
[22] = test system: T2, Nonstructural protein 5A (Hepatitis C virus), Q5L478 [Y93N]; experiment: Inhibition of NS5A Y93N mutant in Hepatitis C virus subtype 1a; how it was run: as §1
T2 sequence (whole entry): T1 sequence (whole entry) with H93N

[23] = test system: T1, Nonstructural protein 5A (Hepatitis C virus), Q5L478 [Y93H]; experiment: Inhibition of NS5A Y93H mutant in Hepatitis C virus subtype 1b; how it was run: as §1
[24] = test system: Nonstructural protein 5A (Hepatitis C virus), Q5L478 [UNDEFINED MUTATION]; experiment: Inhibition of NS5A Q30R mutant in Hepatitis C virus subtype 1a; how it was run: as §1
[25] = test system: Hepatitis C virus subtype 1a; experiment: Inhibition of NS5A Q30D mutant in Hepatitis C virus subtype 1a; how it was run: as §1
[26] = Selectivity ratio of EC90 for inhibition of NS5A L31V mutant in Hepatitis C virus subtype 1b to EC90 for Selectivity ratio of EC90 for inhibition of NS5A in Hepatitis C virus subtype 1a; how it was run: as §5
[27] = Selectivity ratio of EC90 for inhibition of NS5A Y93H mutant in Hepatitis C virus subtype 1b to EC90 for Selectivity ratio of EC90 for inhibition of NS5A in Hepatitis C virus subtype 1a; how it was run: as §5
[28] = test system: Hepatitis C virus subtype 1a; experiment: Selectivity ratio of EC90 for inhibition of NS5A Y93N mutant in Hepatitis C virus subtype 1a to EC90 for Selectivity ratio of EC90 for inhibition of NS5A in Hepatitis C virus subtype 1a; how it was run: as §5
[29] = test system: Hepatitis C virus subtype 1a; experiment: Selectivity ratio of EC90 for inhibition of NS5A Q30D mutant in Hepatitis C virus subtype 1a to EC90 for Selectivity ratio of EC90 for inhibition of NS5A in Hepatitis C virus subtype 1a; how it was run: as §5
[30] = test system: Hepatitis C virus subtype 1a; experiment: Selectivity ratio of EC90 for inhibition of NS5A Q30R mutant in Hepatitis C virus subtype 1a to EC90 for Selectivity ratio of EC90 for inhibition of NS5A in Hepatitis C virus subtype 1a; how it was run: as §5

| Structure (SMILES) | EC90 [1] | EC90 [2] | EC90 (Huh-7 [3]) | EC90 (Huh-7 [4]) | EC90 (Huh-7 [5]) | EC90 (Huh-7 [6]) | EC90 (Huh-7 [7]) | EC90 (Huh-7 [8]) | Selectivity ratio [9] | Selectivity ratio [10] | Selectivity ratio [11] | bioavailability [12] | concentration at 24 h [13] | Cmax [14] | AUC at 24 h [15] | clearance [16] | half-life [17] | Selectivity ratio [18] | Selectivity ratio [19] | Selectivity ratio [20] | also measured |
| --- | --- | --- | --- | --- | --- | --- | --- | --- | --- | --- | --- | --- | --- | --- | --- | --- | --- | --- | --- | --- | --- |
| COC(=O)N[C@H](C(=O)N1CCC[C@H]1c1ncc(-c2ccc3c(c2)OC(c2cccc(-c4ccccc4)c2)n2c-3cc3cc(-c4cnc([C@@H]5CCCN5C(=O)[C@@H](NC(=O)OC)C(C)C)[nH]4)ccc32)[nH]1)C(C)C (mixture of isomers) | 1 nM | 21 nM | 0.02 nM | 0.3 nM | 3.8 nM | 0.004 nM | 0.006 nM | 0.005 nM |  |  |  |  |  |  |  |  |  |  |  |  |  |
| COC(=O)N[C@H](C(=O)N1CCC[C@H]1c1ncc(-c2ccc3c(c2)OC(c2ccc(-c4ccccc4)cc2)n2c-3cc3cc(-c4cnc([C@@H]5CCCN5C(=O)[C@@H](NC(=O)OC)C(C)C)[nH]4)ccc32)[nH]1)C(C)C (mixture of isomers) | < 2 nM | 4.6 nM | < 0.02 nM | < 0.2 nM | 2.6 nM | < 0.2 nM | < 0.02 nM | < 0.02 nM |  |  |  |  |  |  |  |  |  |  |  |  |  |
| COC(=O)N[C@H](C(=O)N1CCC[C@H]1c1ncc(-c2cc(F)c3c(c2)OC(c2ccc4c(c2)OC(C)(C)C4)n2c-3cc3cc(-c4cnc([C@@H]5CCCN5C(=O)[C@@H](NC(=O)OC)C(C)C)[nH]4)ccc32)[nH]1)C(C)C.O=C(O)C(F)(F)F.O=C(O)C(F)(F)F (some centres undefined) | 0.02 nM | 0.2 nM | 0.003 nM | 0.005 nM | 0.5 nM |  | 0.004 nM | 0.003 nM | 2 | 167 | 1 | 3% | 9 nM | 58 nM | 0.71 µM·h | 7 mL/min/kg | 8.4 h | 7 | 67 | 1 |  |
| COC(=O)N[C@H](C(=O)N1CCC[C@H]1c1ncc(-c2cc(F)c3c(c2)OC(c2ccc4c(c2)OCCC42CC2)n2c-3cc3cc(-c4cnc([C@@H]5CCCN5C(=O)[C@@H](NC(=O)OC)C(C)C)[nH]4)ccc32)[nH]1)C(C)C.O=C(O)C(F)(F)F.O=C(O)C(F)(F)F (some centres undefined) | 0.006 nM | 0.1 nM | 0.006 nM | 0.01 nM | 0.2 nM |  | 0.004 nM | 0.003 nM | 2 | 40 | 1 | 2% | 1 nM | 29 nM | 0.24 µM·h | 15 mL/min/kg | 8.5 h | 1 | 20 | 1 | EC90 [21]: 0.005 nM; EC90 [22]: 0.9 nM; EC90 [23]: 0.02 nM; EC90 [24]: 0.03 nM; EC90 [25]: 1.2 nM; Selectivity ratio [26]: 2; Selectivity ratio [27]: 7; Selectivity ratio [28]: 300; Selectivity ratio [29]: 400; Selectivity ratio [30]: 10 |
